Screening results (PubChem)
thrombin 1536: blocks human thrombin protease activity | P00734 | alpha-thrombin, Boc-VPR-AMC fluorogenic substrate cleavage | inhibition, % at 5 µM | 220,000 tested, 0.26% active | AID 1046;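 active means inhibition at or above 40%; inactive means inhibition below 40%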;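 further: 0% = enzyme with no compound and 100% = wells without enzyme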
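Assay system: human alpha-thrombin enzyme. Reagent: Boc-VPR-AMC substrate, 15 µM final. Compound dosing: one concentration per compound, 5 µM, with 0.2% DMSO. Incubation: room-temperature reaction. Technique: AMC fluorescence, 355/460 nm. Measure: % inhibition relative to enzyme controls and enzyme-free blanks.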
FXIa inh 1536: blocks human coagulation factor XIa protease activity; purified FXIa, Boc-Glu-Ala-Arg-AMC fluorogenic substrate; inhibition, % at 5 µM; 220,000 tested, 0.14% active; P03951; AID 798;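 active means inhibition of at least 40%; inactive means inhibition below 40%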;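 further: fluorescence of freed AMC excited at 355 nm; 0% = enzyme without compound and 100% = no enzyme blank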
Furin inh: blocks human furin protease activity; P09958; purified furin, fluorogenic substrate cleavage; inhibition, % at 20 µM or 30 µM; 220,000 tested, 0.061% active; AID 463115; in the data active means inhibition above about 25%
KLK5 inh: blocks human kallikrein 5 protease activity. Q9Y337. AID 873. recombinant hK5, fluorogenic AMC substrate cleavage. 210,000 tested, 0.59% active. inhibition, % at 5 µM;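 active means inhibition of 40% or more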;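 further: 0% = enzyme controls without compound and 100% = no-enzyme blanks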
FXIIa inh 1536: inhibitors of human coagulation factor XIIa; 220,000 tested, 0.3% active; purified FXIIa, Boc-QGR-AMC fluorogenic substrate, 2 h; inhibition, % at 5 µM; AID 800; P00748; in the data active means inhibition above about 40%;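 further: 0% = enzyme with no compound and 100% = blank without enzyme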
* = called active by the depositor; . = no result shown; ! = not active in a repeat. In the library only some 1.1% were active in any assay of this set; here they are far more common.

SMILES	thrombin 1536	FXIa inh 1536	Furin inh	KLK5 inh	FXIIa inh 1536
CCOC(=O)c1cc(-c2ccc(C)cc2)n(CC(=O)NCc2ccco2)c1C	12.2	7.4	-31.6	54.2*	29.3
COc1ccc(-c2nnc(NC(=O)Cc3ccccc3)s2)c(OC)c1	0.2	-12.2	-16.9	51.8*	5.6
COC(OC)c1ccc(C#N)c(SCc2ccc(C)cc2)n1	2.4	-7.4	-19.1	-3.1	4.7
Cc1cc(NC(=O)COC(=O)C2CCN(S(=O)(=O)c3c(Cl)cccc3Cl)CC2)no1	-1.3	18.7	-21.8	14.7	43.2*
COc1ccc(C(C#N)c2ccc(=O)[nH]n2)cc1 (stereo not given)	-4.4	-6.0	-29.0	-8.4	0.2
Cc1ccc(S(=O)(=O)Nc2n[nH]nc2C(=O)NC2CCCCC2)cc1	0.6	-4.9	-22.5	4.7	9.7
CC1CCN(S(=O)(=O)c2ccc3nc(-c4ccccn4)cc(C(=O)NCCN(C)Cc4ccccc4)c3c2)CC1	34.5	30.3	-13.1	18.5	66.2*
CCCCCOc1ccc(C2NC(=O)NC2=O)cc1 (stereo not given)	-4.7	-6.7	-16.2	-7.1	2.1
NC(=O)CC[C@@H]1NC(=O)[C@@H]2CCCN2C(=O)c2cc([N+](=O)[O-])cc(I)c2NCCCC[C@@H](C(=O)NC(CC(=O)O)C(N)=O)NC1=O (stereo not given in full)	-0.2	4.1	-12.4	-14.3	14.0
CN(C)S(=O)(=O)N1CCc2ccccc21	24.3	10.2	-18.0	71.6*	23.2
CCCS(=O)(=O)N1CCC(C(=O)NCCCOCC)CC1	-3.6	-9.7	-17.6	-1.5	-1.3
CCCN1C(=O)N(c2cccc(C)c2)C(C)(O)CC1(C)C (stereo not given)	-2.1	4.5	-11.4	-8.0	3.6
COc1ccc(CCc2nc(C)ccc2O)cc1	24.1	3.6	-15.7	44.0*!	10.2
O=C1CC(=C2c3ccccc3-c3ccccc32)C(=O)N1CCCCN1CCN(c2ccccc2)CC1	-2.8	3.8	28.3*	-13.6	12.6
CN1CCN(C(=O)c2ccc3c(=O)n4c(nc3c2)CCCCC4)CC1	13.4	2.4	-14.2	42.3*	8.0
Cc1ccc(C)c(S(=O)(=O)NCCCN2CCOCC2)c1	41.6*	31.4	-6.9	32.8	23.6
CCCCSc1nc2c(cc1C#N)CCC2	13.7	5.2	-8.6	103.7*	1.9
CCCN(CCC)CCCNS(=O)(=O)c1ccc2c(c1)oc(=O)n2C	0.1	9.8	-20.7	1.1	26.3
Cc1ccc(Nc2nc(N)nc(CN3CCc4ccccc4C3)n2)cc1	6.9	1.5	3.7	-3.1	11.8
CC(C)N(C)CCOC(=O)/C=C/c1ccccc1	6.1	-3.7	-16.4	40.6*	14.9
Cc1c(NC(=O)CN2CCCc3ccccc32)c(=O)n(-c2ccccc2)n1C	16.8	0.4	-11.0	143.6*	14.9
O=C(CN1CCCN(Cc2ccc(F)cc2Cl)C1=O)NC1CCCCCCC1	12.2	7.2	-20.6	104.1*	23.7
CCC1CCCCN1CCCNC(=O)c1ccc(N2CCOCC2)c(NS(=O)(=O)c2ccc(OC)cc2)c1 (stereo not given)	-5.0	-2.5	-24.7	-3.4	2.9
CN(C)S(=O)(=O)N1CCc2ccccc2C1	-20.6	0.8	-3.6	2.1	-3.0
NC(=O)c1ccccc1N/C=C/C(=O)c1ccc(F)cc1	4.5	3.3	27.2*	-10.6	8.8
SMILES	thrombin 1536	FXIa inh 1536	Furin inh	KLK5 inh	FXIIa inh 1536
CCC(C)(C(=O)NC1CCCCC1)N(Cc1ccco1)C(=O)c1ccccn1 (stereo not given)	2.5	19.6	-14.3	-21.6	54.1*
C/C(=N\NC(=S)NCc1ccccc1)c1ccc(C#N)cc1	17.2	24.4	-10.3	54.0*	31.7
O=C1CC(=C(c2ccccc2)c2ccccc2)C(=O)N1CCCN1CCN(c2cccc(Cl)c2)CC1	2.3	15.4	-15.7	-3.2	11.4
CCC(c1nnnn1Cc1cccs1)N1CCN(C2CCCC2)CC1 (stereo not given)	0.3	9.1	-3.6	47.3*	11.7
COc1ccc(Cn2nnnc2C(c2cc(OC)ccc2OC)N2CCC(C(N)=O)CC2)cc1 (stereo not given)	36.8	15.3	-3.8	70.3*	22.6
Cc1ccccc1CS(=O)(=O)CCC(=O)N1CCN(c2ccc(N3CCOCC3)nn2)CC1	1.8	4.4	-17.0	4.7	11.9
CC(C)OCCCNS(=O)(=O)c1ccc2c(c1)oc(=O)n2C	14.0	16.3	-17.9	41.5*	21.2
NC(=O)c1ccc(NC(=O)COC(=O)/C=C/c2ccc3c(c2)OCO3)cc1	22.5	34.4	-3.4	57.2*	16.3
CC1CCCC(=C\c2ccccc2)/C1=N/O (stereo not given)	-6.1	5.0	-12.2	-16.2	19.7
